Scp1 inh: inhibitors of human Scp-1 phosphatase; inhibition, % at 20 µM; Recombinant Scp1, phosphopeptide, malachite green phosphate absorbance; Q9GZU7; actives 0.88% (n = 340,000); AID 493091;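 active = inhibition above about 50% at 20 µM, limit read from the data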;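 also: plate controls were DMSO wells with enzyme for no effect and wells lacking enzyme for full effect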
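System: SCP-1 catalytic domain; Reagent: Phospho 17-mer peptide substrate; Doses: one concentration, 20 µM, with 1.0% DMSO; Incubation: 45 min room-temperature reaction, 5 min colour, 30 min stabiliser; Signal: Phosphate-binding colour reagent, absorbance read at 630 nm.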
SUMO1 PPI mod: SUMO1-SIM interaction modulation; inhibition, % at 20 µM; actives 0.33% (n = 360,000); AID 602429; P63165; SUMO1 binding to a labelled peptide, TR-FRET, 1 h; in the data active = inhibition above about 37%
DNMT1 inh: inhibitors of human DNMT1. P26358. DNMT1 molecular beacon, Hinp1I cleavage, fluorescence. inhibition (reported as % activation of signal), % at 10 µM. actives 0.83% (n = 360,000). AID 588458; in the data active = inhibition above about 50%
NadD block: NadD (S. aureus) enzyme inhibition; AID 602399; purified NadD enzyme, colorimetric absorbance read-out; inhibition, % at 20 µM; actives 0.78% (n = 360,000); in the data active = inhibition above about 26%
STEP block: STEP (human) phosphatase inhibition | P54829 | recombinant STEP, OMFP fluorogenic substrate, fluorescence | inhibition, % at 20 µM | actives 0.25% (n = 360,000);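 active = inhibition at 20 µM, scaled per plate between control wells, above about 37%, limit read from the data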;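 also: 0% = DMSO with enzyme and substrate and 100% = substrate only without enzyme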
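Assay system: isolated STEP enzyme / Timing: 20 min at room temperature, dark / Doses: 20 µM, 1% DMSO / Technique: fluorescence intensity, excitation 480 nm, emission 540 nm / Reagent: fluorogenic phosphatase substrate OMFP at 25 µM final / Measure: percent inhibition scaled to no-enzyme and uninhibited-enzyme controls, plate-pattern corrected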
LMPTP inh: blocks human LMPTP phosphatase. recombinant LMPTP-A, OMFP fluorogenic substrate, fluorescence intensity. inhibition, % at 20 µM. actives 0.22% (n = 360,000). AID 651560;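 active = compounds that cut the enzyme signal by at least half of the control window in the single-dose screen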;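 also: plate controls were DMSO wells with enzyme plus substrate for no effect and substrate without enzyme for full effect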
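Assay system: LMPTP-A enzyme. Input: 0.625 nM LMPTP-A final. Probe or stimulus: 400 µM OMFP. Compound dosing: single 20 µM dose. Schedule: 50 min dark incubation at room temperature. Detection: fluorescence intensity of OMFP turnover product. Read-out: percent inhibition versus substrate-only and uninhibited controls. Benchmarks: no-enzyme low control, uninhibited high control.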
Beacon interf DR: shows spectral interference in the DNMT1 beacon assay | molecular beacon fluorescence, spectral interference counter-screen | shares compounds with DNMT1 inh | IC50, µM | 200 tested, under 10 active | AID 602382; call rule not given here
DNMT1 inh conf: confirmation of human DNMT1 inhibitors; shares compounds with DNMT1 inh; DNMT1 molecular beacon HinP1I cleavage, fluorescence; inhibition, % at 10 µM; actives 8% (n = 2,300);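 active = average inhibition of at least 30% in the single-concentration confirmation test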
DNMT1 interf: shows spectral interference in the DNMT1 beacon assay; shares compounds with DNMT1 inh; DNMT1 molecular beacon spectral interference counterscreen, fluorescence 485/520; activation (fluorescence interference), % at 10 µM; actives 1% (n = 2,300); AID 602387;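 active = activation of at least 30% at 10 µM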;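 also: DNMT1 catalytic domain with a HinP1I cleavage step and a FAM/dabcyl DNA beacon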
* marks the source's active call; other numbers are inactive results; / = no result shown. In the library only some 2.4% were active in any assay of this set; here they are far more common.

SMILES	Scp1 inh	SUMO1 PPI mod	DNMT1 inh	NadD block	STEP block	LMPTP inh	DNMT1 inh conf	DNMT1 interf	others
O=C(Nc1ccc(Oc2ccccc2)cc1)C1CCCO1 (stereo unspecified)	22	-1	7	5	-7	0	/	/
CCOC(=O)c1c(NC(=O)CSc2nnc(C)o2)sc(C)c1C	-4	1	59*	-4	4	-1	3	1
CCOC(=O)c1c(CN(C)C)n(-c2ccc(C)cc2)c2cc(Br)c(O)cc12	3	5	5	-2	1	-80	/	/
CC(=O)Nc1nc2n(n1)C(c1ccc(Cl)cc1)C=C(C)N2 (stereo unspecified)	-12	-6	2	3	-4	-2	/	/
O=[N+]([O-])c1cc(-c2ccc(/C=N/n3cnnc3)o2)ccc1Cl	18	-37	0	1	8	4	/	/
Cc1cccc(N=C2NC(=O)/C(=C/C=C/c3ccco3)S2)c1C	66*	40*	94*	72*	4	27	10	3
CC(=O)Nc1ccc(NC(=O)c2cc(S(=O)(=O)N3CCCCC3)ccc2N2CCOCC2)cc1	-5	1	2	8	-2	0	/	/
Clc1ccc(SCCCN2CCCCC2)cc1	-3	1	1	-4	-2	-2	/	/
O=C(CCl)N1N=C(c2ccco2)CC1c1ccco1 (stereo unspecified)	40	12	87*	5	16	8	5	6
COc1cc(/C=C/C=C2/CC/C(=C/C=C/c3ccc(O)c(OC)c3)C2=O)ccc1O	39	11	90*	70*	-8	13	27	0	Beacon interf DR=>99
COc1cccc(NC(=O)CN(C)C(=O)c2ccc(COc3ccccc3)o2)c1	-6	-2	1	1	0	1	/	/
COc1ccc(/C=C2/C(=O)N(c3nc4ccccc4s3)N=C2CSc2ccc(Cl)cc2)cc1	8	26	65*	73*	4	22	54*	-4	Beacon interf DR=>99
Cc1ccccc1-c1cc2nc(C)c(C)c(=O)n2[nH]1	-8	0	84*	0	-1	1	7	4
CCC1=NN2C(=N)/C(=C\c3ccc(OCCOc4ccc(NC(C)=O)cc4)c(OC)c3)C(=O)N=C2S1	-15	14	0	17	-4	0	/	/
CC(=O)OCC1OC(n2cc(F)c(=O)[nH]c2=O)C(OC(C)=O)C1OC(C)=O (stereo unspecified)	-27	-1	1	-4	-2	-1	/	/
Cc1cc(NC(=O)c2cc(-c3ccccn3)nc3c(Cl)cccc23)no1	45	2	58*	1	1	4	0	0
CC(C)(C)OC(=O)N1CCC[C@@H]1CO	-3	-4	3	0	-3	-1	/	/
C=CCn1c(SCC(=O)c2ccc(CNC(C)=O)o2)nc2scc(C3CC3)c2c1=O	12	9	29	10	3	2	/	/
Cn1c(-c2ccccc2)cc(=O)n1-c1ccccc1	-5	4	70*	-1	1	0	7	5
Nc1ccc(Br)c2c1C(=O)c1ccccc1C2=O	-7	/	/	/	/	/	/	/
Clc1ccccc1-c1nn2c(-c3ccccn3)nnc2s1	-2	7	2	3	-3	0	/	/
COc1cc(CNCC(C)C)cc(Br)c1OCC(=O)Nc1ccccc1	-2	0	87*	-1	1	0	3	4
Cc1ccc(C(=O)c2c3ccccc3[n+]([O-])n2CCO)cc1	-3	-16	0	2	0	1	/	/
O=C(CSc1nnc(-c2ccco2)o1)c1ccc[nH]1	40	18	55*	16	1	53*	6	3

Compound activity as filed in PubChem BioAssay.
